Measured values from ChEMBL document CHEMBL2417549, “Identification of 2,3-dihydro-1H-pyrrolo[3,4-c]pyridine-derived ureas as potent inhibitors of human nicotinamide phosphoribosyltransferase (NAMPT)” (Bioorg Med Chem Lett, 2013).

Key:
[1] = Apparent permeability across apical to basolateral side in MDCK cells at 10 uM by LC-MS/MS analysis; type: ADME, cell-based, Canis lupus familiaris; settings: dog
How it was run: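 Apparent permeability, Papp A-B, measured across MDCK cell monolayers. Mean of at least two runs.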

[2] = Volume of distribution at steady state in NCR nude mouse at 5 mg/kg, iv; type: ADME, organism-based; parameters: dose 5 mg/kg, route intravenous; settings: in vivo, read-out: Vdss
How it was run: (§1)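 Female NCR nude mice given a single 5 mg/kg IV or oral dose as a solution in 35:10:15:40 PEG400:EtOH:PG:H2O. Plasma concentration-time profiles were used to derive Cmax, Tmax, Vss, CL, half-life and bioavailability.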

[3] = Oral bioavailability in NCR nude mouse at 5 mg/kg; type: ADME, organism-based; settings: in vivo; how it was run: as §1
[4] = Tmax in NCR nude mouse at 5 mg/kg, po; type: ADME, organism-based; parameters: dose 5 mg/kg, route oral; settings: in vivo; how it was run: as §1
[5] = Cmax in NCR nude mouse at 5 mg/kg, po; type: ADME, organism-based; parameters: dose 5 mg/kg, route oral; settings: in vivo; how it was run: as §1

Compound	Papp A→B at 10 µM [1] [×10⁻⁶ cm/s]	further results
O=C(NCc1ccc(S(=O)(=O)c2ccccc2)cc1)N1Cc2ccncc2C1	8.3	
Cc1ccc(S(=O)(=O)c2ccc(CNC(=O)N3Cc4ccncc4C3)cc2)cn1	2.5	Vd [2]: 2.04 L/kg; bioavailability [3]: 20.3%; Tmax [4]: 15 min; Cmax [5]: 330 nM
Nc1ccc(S(=O)(=O)c2ccc(CNC(=O)N3Cc4ccncc4C3)cc2)cn1	0.5	
CC(C)n1cc(S(=O)(=O)c2ccc(CNC(=O)N3Cc4ccncc4C3)cc2)cn1	4.1	
O=C(NCc1ccc(S(=O)(=O)C2CCN(C3COC3)CC2)cc1)N1Cc2ccncc2C1	0.1	
O=C(NCc1ccc(S(=O)(=O)C2CCN(C3CCOCC3)CC2)cc1)N1Cc2ccncc2C1	0.1	
